Measurements reported in ChEMBL document CHEMBL2321842, “Rapid Determination of Ionization Constants (pK a) by UV Spectroscopy Using 96-Well Microtiter Plates” (ACS Med Chem Lett, 2013).

test: Dissociation constant, pKa of the compound at pH 3 to 12 by UV spectroscopy; format: physicochemical
Method in brief: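 UV-spectrophotometric titration in microplate wells. 10 mM DMSO stock diluted into buffers to 0.2 mM final (0.1 mM if spectra saturated), 2% v/v DMSO. Buffers: acetate, phosphate, borax, glycine/NaOH, pH 3–12.6, ionic strength 0.1 M (KCl), 30 °C. Spectra read at 2 nm resolution. Total absorbance difference at two analytical wavelengths fitted against pH by nonlinear regression. Mean of ≥3 independent runs ± SD.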

Row | SMILES | pKa
1 | O=[N+]([O-])c1c[nH]cn1 | 9.2
2 | Cc1nc2ccccc2[nH]1 | 6.22
3 | c1cc(NC2=NCCN2)ccc1CCc1ccc(NC2=NCCN2)cc1 | 10.7
4 | O=[N+]([O-])c1ccc(O)cc1 [P-NITROPHENOL] | 6.87
5 | O=C(Nc1ccc(NC2=NCCN2)cc1)Nc1ccc(NC2=NCCN2)cc1 | 10.3
6 | N=C(N)Oc1ccc(Oc2ccc(OC(=N)N)cc2)cc1 | 10.7
7 | Clc1cccc(Cl)c1N=C1NCCN1 [CLONIDINE] | 8.14

The remaining lines, values ahead:

Row | pKa | SMILES
8 | 7.97 | ON1CCN/C1=N/c1ccc(CCc2ccc(/N=C3\NCCN3O)cc2)cc1
9 | 7.27 | CON1CCN/C1=N/c1ccc(C(=O)Nc2ccc(/N=C3\NCCN3OC)cc2)cc1
10 | 8.01 | CCON1CCN/C1=N/c1ccc(CCc2ccc(/N=C3\NCCN3OCC)cc2)cc1
11 | 8.01 | CON1CCN/C1=N/c1ccc(CCc2ccc(/N=C3\NCCN3OC)cc2)cc1
12 | 7.43 | O=C(Nc1ccc(/N=C2\NCCN2O)cc1)c1ccc(/N=C2/NCCN2O)cc1
13 | 7.34 | CCON1CCN/C1=N/c1ccc(C(=O)Nc2ccc(/N=C3\NCCN3OCC)cc2)cc1
14 | 8.27 | CCON1CCN/C1=N\c1ccc(NC(=O)Nc2ccc(/N=C3\NCCN3OCC)cc2)cc1
15 | 7.95 | CON1CCN/C1=N\c1ccc(NC(=O)Nc2ccc(/N=C3\NCCN3OC)cc2)cc1
